Only some compounds are listed: those with a hit (about 1.9% of all), similar ones and a draw of the others.
HIV Env fusion: HIV envelope-mediated fusion inhibition. HeLa-JRFL Env/CEM21 cell fusion, luciferase. inhibition, % at 12.3 µM. 360,000 tested, 1.1% active;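 active = mean replicate inhibition score of at least 50 and every replicate individually at or above 50; inconclusive = only one of the two criteria met; inactive = mean below 50 and not all replicates reaching 50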
N-glyco inh: N-linked glycosylation inhibition; D54 ERlucT glycosylation luciferase reporter, 24 h; percent of 100 nM tunicamycin response; reporter increase, % at 12.5 µM; 360,000 tested, 0.23% active;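 active = mean luciferase reporter signal, scaled so untreated is 0 and the glycosylation-blocking control 100, at or above a set limit in every replicate; inconclusive = mean reaches the limit but not every replicate does; inactive = mean below the limit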;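 also: luciferase carries N-glycosylation sites so blocking glycosylation raises the light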
Rtt109 Vps75: blocks Candida albicans Rtt109/Vps75 acetyltransferase activity | purified Rtt109/Vps75, ThioGlo CoA-SH fluorescence, 4 h | AID 540336 | 330,000 tested, 0.16% active | Q5AAJ8 | inhibition, % at 34.9 µM;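 active = inhibition of at least 50% in every replicate; inconclusive = best replicate reaches 50% inhibition but some replicates fall short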
PglD inh: blocks C. jejuni PglD acetyltransferase activity; 360,000 tested, 0.098% active; inhibition, % at 12.5 µM; AID 602405; purified PglD enzyme, DTNB colorimetric CoA detection; in the data active = inhibition above about 16%, passing the limit was not always enough; inconclusive = no clear call, values can overlap the other calls
SR-BI HDL uptake: inhibitors of mouse SR-BI mediated HDL lipid uptake. ldlA[mSR-BI] CHO cells, DiI-HDL uptake fluorescence, 3 h. inhibition, % at 12.5 µM. 320,000 tested, 0.96% active. AID 488896;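 active = mean replicate inhibition of at least 70% and a set share of replicates each scoring 70 or more; inconclusive = meets just one of the two criteria; inactive = fails both criteria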
Target sequence (Q61009 whole entry, looked up): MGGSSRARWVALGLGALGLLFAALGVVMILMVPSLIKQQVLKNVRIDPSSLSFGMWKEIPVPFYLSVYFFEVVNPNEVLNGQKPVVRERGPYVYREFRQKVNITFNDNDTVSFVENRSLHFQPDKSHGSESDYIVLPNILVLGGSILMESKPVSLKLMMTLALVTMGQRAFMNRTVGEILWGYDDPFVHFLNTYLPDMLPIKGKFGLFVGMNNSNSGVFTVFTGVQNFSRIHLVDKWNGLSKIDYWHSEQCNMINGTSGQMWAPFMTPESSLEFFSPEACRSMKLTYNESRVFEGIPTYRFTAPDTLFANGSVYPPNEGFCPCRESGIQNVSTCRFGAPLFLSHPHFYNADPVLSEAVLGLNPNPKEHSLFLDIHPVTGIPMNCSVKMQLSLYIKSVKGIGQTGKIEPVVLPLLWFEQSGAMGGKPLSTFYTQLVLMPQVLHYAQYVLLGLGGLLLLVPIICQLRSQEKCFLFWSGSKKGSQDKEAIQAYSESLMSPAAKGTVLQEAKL
SR-BI DiI-HDL act: SR-BI HDL lipid transfer activation | CHO ldlA[mSR-BI] cells, DiI-HDL uptake fluorescence, 3 h; 100 = double the neutral-control signal | activation, % at 12.5 µM | 320,000 tested, 0.096% active | AID 504775;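 active = mean replicate activation of at least 60% and every replicate at or above 60%; inconclusive = mean or all-replicate condition met, but not both; inactive = mean below 60% and not all replicates reaching 60%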
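Material – SR-BI-overexpressing, LDLR-lacking CHO cells · Medium – BSA-supplemented, HEPES-buffered Ham's F12, pH 7.4 · Doses – single concentration · Times – compound with DiI-HDL co-incubation, 3 h at 37 °C · Measured by – bottom-read fluorescence, 550/595 nm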
Numbers stand for hits; 0 = inactive; ? = inconclusive; - = no result given; [ ] = dose if it differs, or a comment.

SMILES	HIV Env fusion	N-glyco inh	Rtt109 Vps75	PglD inh	SR-BI HDL uptake	SR-BI DiI-HDL act
Cc1ccccc1C(=O)Nc1cccc(C(=O)N/N=C/c2cc(Cl)cc([N+](=O)[O-])c2O)c1	0	0	0	-	102.1	0
Cc1cccc(-c2nnc3n2N=C(c2ccccc2)CS3)c1	0	0	0	0	0	0
Cc1cc(NC(=O)CS(=O)(=O)c2cn(Cc3cccc(Br)c3)c3ccccc23)no1	0	0	-	0	-	-
C[C@H](CO)N1C[C@H](C)[C@@H](CN(C)C(=O)c2ccccc2)OCCCC[C@H](C)Oc2ccc(NC(=O)Cc3ccccc3)cc2C1=O	0	-	-	0	-	-
CC(=O)Nc1ccc(S(=O)(=O)N(Cc2ccccc2)C(C)C)cc1	84	0	0	0	0	0
C[C@@H]1CN([C@@H](C)CO)S(=O)(=O)c2ccc(-c3ccccc3)cc2O[C@@H]1CN(C)C(=O)Cc1ccccc1	0	-	-	0	-	-
Cc1ccc2oc(C(=O)N3CCCCCC3)c(C)c2c1	-	0	0	0	0	0
Cn1cnc(S(=O)(=O)N[C@H]2C=C[C@@H](CC(=O)Nc3ccc(-c4ccccc4)cc3)O[C@H]2CO)c1	0	-	-	0	-	-
Cc1cc(C)cc(N(C(=O)Cc2cccs2)C(C(=O)NC2CCCCC2)c2ccccn2)c1 (stereo not given)	118.6	0	0	0	0	0
COc1ccc(-c2noc(CCCC(=O)O)n2)cc1	84	0	0	0	0	0
O=C(NCc1ccc(F)cc1)[C@@H]1[C@@H](CO)[C@@H]2Cn3c(ccc(C4=CCCCC4)c3=O)[C@H]1N2	0	-	-	0	-	-
CCN1C(=O)[C@H]2[C@@H](c3ccc(C)cc3)N3C(=O)N(c4cccc(Cl)c4)C(=O)[C@@]3(C)[C@H]2C1=O	0	0	0	0	0	0
COc1ccc(NC(=O)N(C)C[C@@H]2OCCCC[C@H](C)Oc3ccc(NC(=O)NC(C)C)cc3C(=O)N([C@H](C)CO)C[C@@H]2C)cc1	0	-	-	0	-	-
O=C(Nc1ccc(C(F)(F)F)cc1)Nc1ccc2c(c1)[C@@H]1C[C@@H](CC(=O)N3CCc4ccccc4C3)O[C@H](CO)[C@@H]1O2	0	-	-	0	-	-
COC(=O)[C@H](CC(C)C)N(Cc1ccccc1)S(=O)(=O)N(Cc1ccccc1)[C@@H](CC(C)C)C(=O)OC	0	0	0	0	0	0
COC(=O)[C@@H]1C[C@H]2CC[C@H](O)C[C@H]2N1Cc1ccc(C)s1	0	0	0	0	0	60
CC(C)CCOC(=O)C[N+](C)(C)CCOC1CC2CCC1(C)C2(C)C (stereo not given)	76	0	0	-	0	0
COc1ccc(NC(=O)N(C)C[C@@H]2OCCCC[C@@H](C)Oc3ccc(NS(=O)(=O)c4ccc(Cl)cc4)cc3C(=O)N([C@@H](C)CO)C[C@@H]2C)cc1	0	-	-	0	-	-
Cc1ccc(-c2ccc3c(c2)O[C@@H](CN(C)Cc2cccnc2)[C@H](C)CN([C@H](C)CO)S3(=O)=O)cc1	75[16.7 µM]	-	-	0	-	-
CCCC(NC(=O)c1c(C)noc1C)C12CC3CC(CC(C3)C1)C2 (stereo not given)	59.8	0	0	0	0	0
CCCCOc1ccc(/C=C/C2=CC(C)(C)NC(=S)N2)cc1OCC	0	0	0	-	89	0
CC1=C(/C=C/C(C)=C/C=C/C(C)=C/C(=O)Nc2ccc(O)cc2)C(C)(C)CCC1	0	0	0	0	98.0	0
COc1cccc(/C=C/C(=O)OCC(=O)Nc2cccc(S(=O)(=O)N3CCOCC3)c2)c1OC	0	0	0	-	0	0
C[C@H]1CN([C@@H](C)CO)S(=O)(=O)c2ccc(C3=CCCC3)cc2O[C@H]1CN(C)Cc1ccccc1	57[16.7 µM]	-	-	0	-	-
O=S(=O)(N[C@H]1CC[C@@H](CCn2cc(-c3cccc(F)c3)nn2)O[C@@H]1CO)c1ccc(F)cc1	0	-	-	0	-	-
CCCCNC(=O)C[C@H]1C[C@@]2(C(=O)OC)C(=C[C@H](C(C)(C)C)O[C@@H]2C)N(Cc2ccc3c(c2)OCO3)C1=O	82	-	-	-	-	-
O=C(N[C@@H]1CC[C@H](CCNS(=O)(=O)c2ccccc2)O[C@@H]1CO)c1cccc(F)c1	0	-	-	0	-	-
C[n+]1c(-c2ccccc2)cc2c(=Cc3ccccc3)c3ccccc3n21	0	0	0	-	0	0
O=C(Nc1ccc(OCC(=O)N2CCOCC2)cc1)Nc1cccc(Cl)c1	0	0	0	-	0	0
CCCCCN=C(N)N/N=C/c1c[nH]c2ccc(OC)cc12	0	0	78	0	0	0
